Measured values as given in ChEMBL document CHEMBL1144050, “Two novel acetogenins, annoglaxin and 27-hydroxybullatacin, from Annona glabra” (J Nat Prod, 1999).
≈ marks a conversion by molar mass, not a printed value.

How the values were obtained:
PC-3 = assay: Cytotoxicity against human PC-3 cells after 7 days by MTT assay; format: functional; conditions: for EC50: Homo sapiens, PC-3, 168 h, read-out: ED50 (the source's name)
Method in brief: (§1)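 Standard 7-day MTT cytotoxicity assay on human tumour lines: A-549 (lung carcinoma), MCF-7 (breast carcinoma), HT-29 (colon adenocarcinoma), A-498 (kidney carcinoma), PC-3 (prostate adenocarcinoma), PACA-2 (pancreatic carcinoma). Adriamycin was run as the positive control standard.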

MCF7 = assay: Cytotoxicity against human MCF7 cells after 7 days by MTT assay; format: functional; method in brief: as §1
Artemia salina = assay: (§2) Toxicity in brine shrimp; format: organism-based; conditions: in vivo
A549 = assay: Cytotoxicity against human A549 cells after 7 days by MTT assay; format: functional; conditions: A549, 168 h, read-out: ED50 (the source's name); method in brief: as §1
HT-29 = assay: Cytotoxicity against human HT29 cells after 7 days by MTT assay; format: functional; conditions: for EC50: Homo sapiens, HT-29, 168 h, read-out: ED50 (the source's name); method in brief: as §1
A498 = assay: Cytotoxicity against human A498 cells after 7 days by MTT assay; format: functional; conditions: for EC50: Homo sapiens, A498, 168 h, read-out: ED50 (the source's name); method in brief: as §1
MIA PaCa-2 = assay: Cytotoxicity against human PACA2 cells after 7 days by MTT assay; format: functional; conditions: for EC50: Homo sapiens, MIA PaCa-2, 168 h, read-out: ED50 (the source's name); method in brief: as §1
[1] = as §2; format: organism-based; conditions: artemia salina, in vivo

Structure (SMILES)	ED50 (PC-3) [×10⁻⁹ ug/ml]	ED50 (MCF7) [×10⁻⁴ ug/ml]	LC50 (Artemia salina) [×10⁻² ug/ml]	EC50 (A549) [µg/mL]	ED50 (HT-29) [×10⁻⁵ ug/ml]	ED50 (A498) [×10⁻⁸ ug/ml]	ED50 (MIA PaCa-2) [×10⁻⁹ ug/ml]	EC50 (PC-3) [µg/mL]	EC50 (MCF7; Homo sapiens, MCF7, 168 h, read-out: ED50 (the source's name)) [µg/mL]	EC50 (HT-29) [µg/mL]	EC50 (A498) [µg/mL]	EC50 (MIA PaCa-2) [µg/mL]	LC50 [1] [µg/mL]
CCCCCCC[C@H](O)CC[C@H](O)[C@H]1CC[C@H]([C@H]2CC[C@H]([C@H](O)CCCCCCCCCC[C@@H](O)CC3=C[C@H](C)OC3=O)O2)O1	<1	7.8	4.3	0.0021 (≈ 0.00329 µM)	1.8	3.1	<1						
COc1cccc2c1C(=O)c1c(O)c3c(c(O)c1C2=O)C[C@@](O)(C(=O)CO)C[C@@H]3O[C@H]1C[C@H](N)[C@H](O)[C@H](C)O1 [DOXORUBICIN]				0.0013 (≈ 0.00239 µM)				0.02 (≈ 0.0368 µM)	0.09 (≈ 0.166 µM)	0.01 (≈ 0.0184 µM)	0.0019 (≈ 0.0035 µM)	0.0043 (≈ 0.00791 µM)	
CCCCCCCCCC[C@H](O)C[C@@H](O)[C@H]1CC[C@H]([C@H](O)CCC(=O)CCC[C@H](O)CCCCCC2=C[C@H](C)OC2=O)O1 [ANNOGLAXIN]		4.3		1.1 (≈ 1.8 µM)				0.87 (≈ 1.42 µM)		0.18 (≈ 0.295 µM)	1.8 (≈ 2.95 µM)	1.6 (≈ 2.62 µM)	0.29 (≈ 0.475 µM)
